Columns and labels:
HDAC2 = HDAC2 (Homo sapiens, UniProt Q92769); assay: In vitro HDAC2 inhibition assay; type: biochemical; conditions: recombinant human HDAC2, Boc-Lys(acetyl)-AMC
[1] = In vivo antitumor assay, body weight of mice; design: species or system nu/nu mice; conditions: NTERA-2 cL.D1 xenograft, nude mice, 10 mg/kg daily intraperitoneal, 15 days
Method in brief: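 Male nu/nu mice aged 4–6 weeks received subcutaneous NTERA-2 cL.D1 cells (1×10⁷ in PBS). Once tumors reached 90–120 mm³, mice were randomized into four groups: vehicle, two reference inhibitors, or test compound, each at 10 mg/kg by daily intraperitoneal injection. Body weight and caliper tumor volume were recorded every 3 days for 15 days. n = 6 per group; mean ± SD.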

ATM = ATM (Homo sapiens, UniProt Q13315); assay: In vitro ATM inhibition assay; type: biochemical; conditions: recombinant human ATM, p53 substrate, HTRF
ATM, sequence (Q13315 whole entry): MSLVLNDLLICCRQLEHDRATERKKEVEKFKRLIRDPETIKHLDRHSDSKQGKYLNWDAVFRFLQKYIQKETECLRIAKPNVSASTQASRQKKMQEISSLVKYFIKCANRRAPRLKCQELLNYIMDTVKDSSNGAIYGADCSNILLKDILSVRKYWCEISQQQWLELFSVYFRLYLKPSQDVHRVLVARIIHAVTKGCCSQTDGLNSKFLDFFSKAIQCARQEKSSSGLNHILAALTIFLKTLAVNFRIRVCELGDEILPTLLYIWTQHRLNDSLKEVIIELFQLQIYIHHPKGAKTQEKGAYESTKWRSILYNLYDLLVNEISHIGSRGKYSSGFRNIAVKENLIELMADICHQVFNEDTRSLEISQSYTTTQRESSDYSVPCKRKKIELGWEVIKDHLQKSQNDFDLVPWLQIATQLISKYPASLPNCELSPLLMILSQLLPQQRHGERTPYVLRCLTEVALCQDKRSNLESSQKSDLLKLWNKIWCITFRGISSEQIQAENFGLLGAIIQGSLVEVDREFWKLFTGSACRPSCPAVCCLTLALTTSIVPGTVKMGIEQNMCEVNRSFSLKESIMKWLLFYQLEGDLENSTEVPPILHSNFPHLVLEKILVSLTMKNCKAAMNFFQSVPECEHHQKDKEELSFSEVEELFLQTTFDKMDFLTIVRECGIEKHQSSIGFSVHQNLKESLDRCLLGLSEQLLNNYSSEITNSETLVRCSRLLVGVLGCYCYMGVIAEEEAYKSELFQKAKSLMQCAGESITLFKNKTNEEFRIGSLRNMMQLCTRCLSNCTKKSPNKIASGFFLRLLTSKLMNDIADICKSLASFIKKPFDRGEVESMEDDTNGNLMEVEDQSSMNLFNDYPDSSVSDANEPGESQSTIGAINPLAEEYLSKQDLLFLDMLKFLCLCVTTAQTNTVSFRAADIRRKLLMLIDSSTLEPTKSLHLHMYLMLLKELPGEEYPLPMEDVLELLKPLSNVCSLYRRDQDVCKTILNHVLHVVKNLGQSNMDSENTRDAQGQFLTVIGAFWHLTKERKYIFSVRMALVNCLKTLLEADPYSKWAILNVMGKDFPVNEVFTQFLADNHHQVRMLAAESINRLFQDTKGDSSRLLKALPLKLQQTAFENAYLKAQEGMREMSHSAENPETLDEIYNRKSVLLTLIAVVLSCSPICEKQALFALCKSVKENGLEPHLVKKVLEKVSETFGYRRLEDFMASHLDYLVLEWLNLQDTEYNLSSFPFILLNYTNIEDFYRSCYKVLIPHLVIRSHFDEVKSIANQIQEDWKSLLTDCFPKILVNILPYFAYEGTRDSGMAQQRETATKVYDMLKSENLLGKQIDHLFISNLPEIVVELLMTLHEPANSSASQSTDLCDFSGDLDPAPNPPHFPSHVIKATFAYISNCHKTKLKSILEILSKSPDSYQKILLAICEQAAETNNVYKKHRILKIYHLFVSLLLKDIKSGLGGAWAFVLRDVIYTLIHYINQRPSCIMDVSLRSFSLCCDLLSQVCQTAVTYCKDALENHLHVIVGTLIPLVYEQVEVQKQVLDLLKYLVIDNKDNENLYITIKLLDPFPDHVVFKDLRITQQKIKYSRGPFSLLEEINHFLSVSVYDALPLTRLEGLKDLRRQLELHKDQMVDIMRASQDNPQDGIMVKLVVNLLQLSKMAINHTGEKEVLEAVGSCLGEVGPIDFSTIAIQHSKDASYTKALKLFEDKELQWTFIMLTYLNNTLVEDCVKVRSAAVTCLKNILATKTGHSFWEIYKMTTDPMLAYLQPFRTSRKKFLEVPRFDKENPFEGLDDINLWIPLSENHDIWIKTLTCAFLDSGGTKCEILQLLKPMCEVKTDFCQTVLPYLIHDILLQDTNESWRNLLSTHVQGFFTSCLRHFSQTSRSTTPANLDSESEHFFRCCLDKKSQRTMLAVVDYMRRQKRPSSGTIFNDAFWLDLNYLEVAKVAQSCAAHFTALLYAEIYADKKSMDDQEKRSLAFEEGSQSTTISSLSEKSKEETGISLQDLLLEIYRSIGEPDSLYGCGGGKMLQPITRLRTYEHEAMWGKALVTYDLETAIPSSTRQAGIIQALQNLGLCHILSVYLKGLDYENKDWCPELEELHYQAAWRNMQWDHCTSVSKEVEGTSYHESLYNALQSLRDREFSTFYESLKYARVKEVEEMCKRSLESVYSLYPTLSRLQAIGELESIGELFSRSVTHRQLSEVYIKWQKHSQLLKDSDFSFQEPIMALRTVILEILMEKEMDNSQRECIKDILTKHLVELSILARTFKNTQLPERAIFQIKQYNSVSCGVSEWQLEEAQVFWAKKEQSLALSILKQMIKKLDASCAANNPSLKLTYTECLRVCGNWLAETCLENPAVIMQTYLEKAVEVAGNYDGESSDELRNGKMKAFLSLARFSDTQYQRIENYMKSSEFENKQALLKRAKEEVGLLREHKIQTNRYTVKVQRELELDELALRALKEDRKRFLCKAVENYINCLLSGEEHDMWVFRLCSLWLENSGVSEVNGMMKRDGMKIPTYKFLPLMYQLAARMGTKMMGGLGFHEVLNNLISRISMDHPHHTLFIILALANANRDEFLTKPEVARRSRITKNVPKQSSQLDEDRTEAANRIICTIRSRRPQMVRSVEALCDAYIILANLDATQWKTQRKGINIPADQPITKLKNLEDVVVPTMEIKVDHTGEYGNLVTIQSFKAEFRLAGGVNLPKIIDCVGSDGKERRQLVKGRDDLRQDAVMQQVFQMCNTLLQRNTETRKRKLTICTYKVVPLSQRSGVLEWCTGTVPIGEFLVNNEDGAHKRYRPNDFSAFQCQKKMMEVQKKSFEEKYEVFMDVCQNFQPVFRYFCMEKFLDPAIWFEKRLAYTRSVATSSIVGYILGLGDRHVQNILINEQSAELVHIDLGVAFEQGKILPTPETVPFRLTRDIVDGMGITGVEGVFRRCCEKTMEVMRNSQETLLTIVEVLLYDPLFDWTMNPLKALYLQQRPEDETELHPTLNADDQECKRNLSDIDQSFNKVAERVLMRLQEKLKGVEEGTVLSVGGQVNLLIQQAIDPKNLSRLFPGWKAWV

HDAC2, sequence (Q92769 whole entry): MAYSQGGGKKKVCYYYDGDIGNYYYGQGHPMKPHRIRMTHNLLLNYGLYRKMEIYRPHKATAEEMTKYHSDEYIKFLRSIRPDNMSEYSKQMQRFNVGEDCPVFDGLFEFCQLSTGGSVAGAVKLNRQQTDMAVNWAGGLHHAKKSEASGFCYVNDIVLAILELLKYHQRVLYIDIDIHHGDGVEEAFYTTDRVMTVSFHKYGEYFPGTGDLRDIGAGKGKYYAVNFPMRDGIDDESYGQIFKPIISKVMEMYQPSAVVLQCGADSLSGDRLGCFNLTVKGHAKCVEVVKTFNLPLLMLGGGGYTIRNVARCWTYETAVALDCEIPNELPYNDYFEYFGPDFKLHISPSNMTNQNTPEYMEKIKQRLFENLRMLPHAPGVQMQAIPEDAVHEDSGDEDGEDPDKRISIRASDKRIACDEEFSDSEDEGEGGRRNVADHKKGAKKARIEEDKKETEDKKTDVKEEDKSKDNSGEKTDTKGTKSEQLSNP

SMILES	HDAC2 (IC50, nM) (HDAC2)	HDAC2 (IC50, nM) (HDAC2; listed as lartesertib)	body weight of mice [1]	ATM (IC50, nM) (ATM)	ATM (IC50, nM) (ATM; listed as vorinostat)
COc1cc2ncc3c(c2cc1-c1cn(C)nc1C)n(-c1c(F)cncc1OC)c(=O)n3C [Lartesertib]	no inhibition	no inhibitory effect	–	–	–
O=C(CCCCCCC(=O)Nc1ccccc1)NO [Vorinostat]	–	–	slight decrease	no inhibition	did not affect

Reference: article PMC11585990 (Drug Design, Development and Therapy, 2024)
